T cruzi repl – blocks replication of Trypanosoma cruzi | T. cruzi beta-gal in NIH3T3, luminescence, 90 h | inhibition, % (concentration not given with the values) | 300,000 tested, 1.4% active;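 active = mean inhibition across valid replicates above about 55%, limit read from the data; inconclusive = mean below that limit but half or more replicates reach it; inactive = mean below it, under half of replicates reach it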;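 also: signal also drops with host cell toxicity which is not excluded here; higher percent means less beta-gal luminescence so fewer parasites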
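Read-out: Parasite load inhibition, % | Test system: Mouse NIH/3T3 fibroblasts infected with β-gal-expressing T. cruzi Tulahuen C4 | Amount: 5,000 cells/well | Medium: DMEM, 2% fetal bovine serum | Signal: GalScreen β-gal luminescence, detergent lysis, 60 min | Timing: 3 h attach, ≥90 h co-culture | Also added: Tulahuen C4 trypomastigotes, 5000/well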
Beta apoptosis – beta cell apoptosis inhibition | INS-1E cytokine-induced death, ATP luminescence, 48 h; percent of positive-control rescue, neutral wells zero | protection from apoptosis, % (no concentration beside the values) | 300,000 tested, 0.8% active;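 active = Every replicate reaches about 75%, or at least half do and their mean reaches it too, limit read from the data; inconclusive = At least half of replicates reach the limit but their mean does not; inactive = Under half of replicates reach the limit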;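 also: higher means more ATP so stronger rescue from cytokine killing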
CSC inhib – blocks cancer stem cells; cancer stem cell-like cells viability, luminescence; inhibition, % at 7.5 µM; 300,000 tested, 1.1% active; in the data active = inhibition above about 75%; inconclusive = no clear call, values can overlap the other calls; tested in HMLE shEcad cells
L major viab – reduces viability of Leishmania major promastigotes; resazurin fluorescence viability; inhibition, % at 10 µM; 200,000 tested, 9% active; AID 1063; in the data active = inhibition above about 50%;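 also: promastigotes grown with compound for 44 hours at 28 °C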
Mdm2 MdmX PPI – human Mdm2/MdmX binding inhibition | O15151+Q00987 | SaOS-2 split-luciferase Mdm2/MdmX complementation, luminescence | inhibition, % at 8 µM | AID 485346 | 330,000 tested, 3% active;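 active = inhibition of at least 50% at 8 µM in the primary screen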
Target sequence (O15151 whole entry, looked up): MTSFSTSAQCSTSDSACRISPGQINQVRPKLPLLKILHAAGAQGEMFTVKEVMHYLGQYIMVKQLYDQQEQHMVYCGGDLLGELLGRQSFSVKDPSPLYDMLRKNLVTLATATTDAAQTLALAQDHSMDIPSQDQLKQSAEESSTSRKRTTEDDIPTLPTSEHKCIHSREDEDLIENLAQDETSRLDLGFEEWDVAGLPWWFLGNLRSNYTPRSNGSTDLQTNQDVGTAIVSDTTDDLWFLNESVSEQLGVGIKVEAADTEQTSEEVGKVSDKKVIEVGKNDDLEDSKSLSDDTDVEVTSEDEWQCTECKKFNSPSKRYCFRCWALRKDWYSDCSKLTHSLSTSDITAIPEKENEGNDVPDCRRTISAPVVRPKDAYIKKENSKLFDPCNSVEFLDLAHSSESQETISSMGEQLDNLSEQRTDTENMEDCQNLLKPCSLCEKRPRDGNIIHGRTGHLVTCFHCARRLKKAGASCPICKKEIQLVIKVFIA
Target sequence (Q00987 whole entry, looked up): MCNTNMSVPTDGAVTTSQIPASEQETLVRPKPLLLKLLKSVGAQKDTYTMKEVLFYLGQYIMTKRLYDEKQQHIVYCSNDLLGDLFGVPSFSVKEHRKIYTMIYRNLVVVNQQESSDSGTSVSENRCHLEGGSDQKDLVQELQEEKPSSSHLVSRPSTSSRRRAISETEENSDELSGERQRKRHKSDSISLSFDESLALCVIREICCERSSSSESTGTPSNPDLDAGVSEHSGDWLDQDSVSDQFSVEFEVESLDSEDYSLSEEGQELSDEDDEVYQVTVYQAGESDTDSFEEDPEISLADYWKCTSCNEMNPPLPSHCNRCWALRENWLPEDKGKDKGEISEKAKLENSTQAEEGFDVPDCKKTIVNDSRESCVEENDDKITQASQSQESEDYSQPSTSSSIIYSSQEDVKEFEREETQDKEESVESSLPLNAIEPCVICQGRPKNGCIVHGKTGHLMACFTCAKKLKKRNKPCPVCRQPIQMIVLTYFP
SKKanGAS inh – inhibitors of SKKanGAS S. pyogenes growth in kanamycin (SK-promoter or general growth effect) | BacTiter-Glo, 6 h | inhibition, % at 7.5 µM | 300,000 tested, 1.3% active | AID 1662;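 active = mean replicate score, as percent of positive control median, at least 50; inconclusive = mean below 50 but one replicate at or above 50; inactive = mean and every replicate below 50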;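 also: strain carries kanamycin resistance gene driven by streptokinase promoter and grows in 40 µg/ml kanamycin; loss of luminescence reflects streptokinase promoter inhibition or plain growth inhibition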
Each line names hits and unclear results; the compound was inactive in the other large screens. Only some compounds are listed: those with a hit (about 9.4% of all), similar ones and a draw of the others.

COc1cccc(/C=N/n2c(N)nc3ccccc32)c1OC	L major viab 59, SKKanGAS inh 53
CCN(C(=O)COC(=O)c1cccnc1Nc1cccc(C(F)(F)F)c1)C1CCS(=O)(=O)C1 (stereo not given)	L major viab 59
O=C(Cn1ccccc1=O)NCc1ccc(F)cc1	none (no result: L major viab)
OC(CN1CCN(Cc2ccccc2)CC1)c1ccc(F)cc1 (stereo not given)	L major viab 96
Cn1c(-c2ccc(F)cc2)cnc1NCc1ccc(F)cc1F	none (no result: Beta apoptosis, CSC inhib, L major viab)
Cc1ccc2nc(N3C(=O)C(O)=C(C(=O)c4cc5ccccc5o4)C3c3cccs3)sc2c1 (stereo not given)	SKKanGAS inh 104
CCN=C1S/C(=C\c2ccc(OC)c(OCC)c2)C(=O)N1CC	L major viab 69.6
NNC(=O)c1nn(-c2ccc(Cl)cc2)cc1O	Beta apoptosis 75 (no result: L major viab)
COCc1[nH]nc2c1C(c1sccc1C)C(C#N)=C(N)O2 (stereo not given)	L major viab 72
COc1ccc(CCNC(=O)c2nnn(CC(=O)Nc3ccc(C)cc3C)c2N)cc1OC	none (no result: L major viab)
O=C(NCCCn1ccnc1)c1cc2nc(-c3ccc(Br)cc3)cc(C(F)(F)F)n2n1	L major viab 99 (no result: CSC inhib)
CCNC1=C(Cl)C(=O)c2ccccc2C1=O	none
COc1cc(/C=N/NC(=O)COc2c(C)cc([N+](=O)[O-])cc2C)ccc1OC(=O)c1ccccc1	L major viab 99
O=C(c1ccccc1)c1ccc(Sc2ccc([N+](=O)[O-])cc2)cc1	none (no result: L major viab)
O=C(Nc1ncc(S(=O)(=O)c2ccc([N+](=O)[O-])cc2)s1)c1cccc2ccccc12	T cruzi repl 57.8, CSC inhib 112.1, L major viab 99.7
O=C(NNC(=S)NC(=O)c1ccccc1)c1ccc(O)cc1	SKKanGAS inh 74 (no result: L major viab)
O=C(c1ccco1)N1CCC(c2nc3ccccc3[nH]2)CC1	none (no result: L major viab)
CN(C)C(=O)c1ccc(N/C=C(\C=O)c2nc3ccccc3o2)cc1	none
CCCCCCN1N=C(C)C(C(=O)c2ccc(Cl)cc2)C1=O (stereo not given)	SKKanGAS inh 50
COc1cccc(CSc2nc3ccccc3[nH]2)c1	none
C/C(=N\NC(=O)CCc1c[nH]c2ccccc12)c1ccc([N+](=O)[O-])cc1	L major viab 61
CSc1ccc(CN2CCN(C(=O)c3ccncc3)CC2)cc1	L major viab 74
Cc1sc(NC(=O)CN2CCOCC2)nc1-c1ccc2c(c1)CCN2S(=O)(=O)c1ccccc1	L major viab 97
CCN1CCN(c2cc(C)c3cc(NC(=O)CCC(=O)Nc4ccc(OC)c(OC)c4)ccc3n2)CC1	none (no result: L major viab)
O=C(COC(=O)CC1CC2CCC1C2)Nc1ccccc1[N+](=O)[O-] (stereo not given)	none (no result: T cruzi repl, CSC inhib, L major viab, SKKanGAS inh)
COc1cccc(-c2nn(C)c3sc(C(=O)Nc4ccc5c(c4)OCCO5)cc23)c1	SKKanGAS inh 59.5
CCCCNc1nc2ccccc2nc1Cl	none
c1cnc2c(C3NCCc4c3[nH]c3ccccc43)cccc2c1 (stereo not given)	none
CN1CC(c2ccc(C#N)cc2)C2(COc3ccccc3C2=O)C12C(=O)Nc1ccccc12 (stereo not given)	L major viab 90
CCOC(=O)C(=O)NNc1ccc(C)cc1	T cruzi repl inconclusive, CSC inhib 102
CC(C)OP(=O)(c1ccc(N(C)C)cc1)C(O)c1cccnc1 (stereo not given)	none (no result: Beta apoptosis, L major viab)
Cc1ccc2nc(NC(=O)CC3Oc4ccccc4NC3=O)sc2c1 (stereo not given)	none (no result: L major viab)
O=[N+]([O-])c1ccc(C2CN=C(Nc3ccccc3)S2)cc1 (stereo not given)	none
Cc1nn(-c2ccccc2)c(C)c1/C=C/C(=O)OCC(=O)Nc1ncc(Cl)cc1Cl	L major viab 78
Cc1cc(N2CCCCC2)nc(N)n1	L major viab 52
NC(=O)c1ccccc1NC(=S)NC(=O)CCc1ccccc1	none
COc1ccc(C(=O)C(CCC(CNC(C)(C)C)C(=O)c2ccc(OC)cc2)CNC(C)(C)C)cc1 (stereo not given)	L major viab 100 (no result: Mdm2 MdmX PPI)
COc1ccc(Cn2nnnc2C(c2cc3cc(C)ccc3[nH]c2=O)N2CCOCC2)cc1 (stereo not given)	none
COC(=O)c1nc2n(n1)C(c1ccc(OC)c(OC)c1)C(C(=O)OC1CCCCC1)=C(C)N2 (stereo not given)	none
COc1cc(/C=C/C(=O)c2ccc3c(c2)OCO3)cc(Cl)c1O	CSC inhib 113 (no result: L major viab)
COc1cccc(C(C(=O)NC2CCCCC2)N(CCN2CCOCC2)C(=O)C2COc3ccccc3O2)c1 (stereo not given)	none
CC(Sc1ccccc1)C(=O)NN=C1CCCCCCC1 (stereo not given)	none (no result: Beta apoptosis)
Nc1nc(-c2cccnc2)nc(N2CCCCC2)n1	none (no result: Beta apoptosis)
O=C1c2ccccc2C2=Nc3ccccc3SC(c3cccc(F)c3)C12 (stereo not given)	T cruzi repl 56, L major viab 89, SKKanGAS inh 79
CCc1nc2ccccc2c(=O)n1NC(=O)c1c(O)c2cccc3c2n(c1=O)CCC3	none
c1ccc2c(Nc3nnc(-c4ccncc4)s3)cccc2c1	T cruzi repl 57
CCCCCCCN1C2=NCCCN2c2ccccc21	L major viab 70 (no result: CSC inhib)
C/C=C/c1ccc(OCC(O)CNCCc2ccc(OC)cc2)c(OC)c1 (stereo not given)	none (no result: L major viab)
CCN(CC)S(=O)(=O)c1ccc(OC)c(NC(=S)Nc2cccc(C)c2)c1	L major viab 98
CN=C(Nc1cc(Cl)ccc1Cl)SC1CC(=O)N(c2ccc(C(=O)OC)cc2)C1=O (stereo not given)	SKKanGAS inh 52
O=C(O)CCC(=O)Nc1ccc(Br)cc1C(=O)c1ccc(Cl)cc1	none (no result: L major viab)
COc1ccc(Cn2cnc3c(N)c(C)c(C)cc32)cc1	none
CCS(=O)(=O)NCC(c1cccnc1)N1CCN(c2ccccc2OC)CC1 (stereo not given)	none
Cc1c(C(=O)NC(=S)Nc2ccccc2N2CCCC2)cccc1[N+](=O)[O-]	L major viab 87 (no result: Beta apoptosis)
CCC(C)NCCOCCOc1ccccc1-c1ccccc1 (stereo not given)	L major viab 85.4
C[C@@H](CSc1ccc(Br)cc1)CN1CC[C@H](NC(=O)OCc2ccccc2)CCC1=O	CSC inhib 91 (no result: T cruzi repl, L major viab, SKKanGAS inh)
CC1CN(C2CCN(S(=O)(=O)c3ccc(F)cc3)CC2)CC(C)O1 (stereo not given)	L major viab 91
O=C(c1cccs1)N1N=C(c2ccccc2)CC1c1ccccc1O (stereo not given)	T cruzi repl 57
